Measurements published in ChEMBL document CHEMBL1781959, “Synthesis and in vitro antitumor activity of substituted quinazoline and quinoxaline derivatives: search for anticancer agent” (Eur J Med Chem, 2011).

Assays:
SNB-19 = test: Anticancer activity against human SNB19 cells assessed as cell growth promotion at 10^-5 M after 48 hrs by SRB assay relative to control; format: functional
SNB-75 = test: Anticancer activity against human SNB75 cells assessed as cell growth promotion at 10^-5 M after 48 hrs by SRB assay relative to control; format: functional
MOLT-4 [1] = test: Growth inhibition of human MOLT4 cells after 48 hrs by SRB assay; format: functional; details: MOLT-4, 48 h
Outline: (§1)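 NCI 60-panel five-dose assay at 0.01, 0.1, 1, 10 and 100 μM. Cells in RPMI 1640 with 5% FBS and 2 mM L-glutamine, preincubated 24 h, with time-zero plates TCA-fixed. Drug exposure 48 h at 37 °C. Read by SRB staining at 515 nm. GI50 is the concentration where [(Ti−Tz)/(C−Tz)]×100 = 50, taken from log concentration versus % growth curves.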

LOX IMVI = test: Growth inhibition of human LOXIMVI cells after 48 hrs by SRB assay; format: functional; outline: as §1
M14 [2] = test: Anticancer activity against human M14 cells assessed as cell growth promotion at 10^-5 M after 48 hrs by SRB assay relative to control; format: functional
MDA-MB-435 = test: Anticancer activity against human MDA-MB-435 cells assessed as cell growth promotion at 10^-5 M after 48 hrs by SRB assay relative to control; format: functional
SK-MEL-2 [3] = test: Anticancer activity against human SK-MEL-2 cells assessed as cell growth promotion at 10^-5 M after 48 hrs by SRB assay relative to control; format: functional
SK-MEL-5 = test: Anticancer activity against human SK-MEL-5 cells assessed as cell growth promotion at 10^-5 M after 48 hrs by SRB assay relative to control; format: functional
OVCAR-4 = test: Anticancer activity against human OVCAR4 cells assessed as cell growth promotion at 10^-5 M after 48 hrs by SRB assay relative to control; format: functional
OVCAR-8 = test: Anticancer activity against human OVCAR8 cells assessed as cell growth promotion at 10^-5 M after 48 hrs by SRB assay relative to control; format: functional
SK-OV-3 = test: Anticancer activity against human SKOV3 cells assessed as cell growth promotion at 10^-5 M after 48 hrs by SRB assay relative to control; format: functional
A498 [4] = test: Anticancer activity against human A498 cells assessed as cell growth promotion at 10^-5 M after 48 hrs by SRB assay relative to control; format: functional
ACHN = test: Anticancer activity against human ACHN cells assessed as cell growth promotion at 10^-5 M after 48 hrs by SRB assay relative to control; format: functional
RXF 393 = test: Anticancer activity against human RXF393 cells assessed as cell growth promotion at 10^-5 M after 48 hrs by SRB assay relative to control; format: functional
TK-10 [5] = test: Anticancer activity against human TK10 cells assessed as cell growth promotion at 10^-5 M after 48 hrs by SRB assay relative to control; format: functional
UO-31 [6] = test: Anticancer activity against human UO31 cells assessed as cell growth promotion at 10^-5 M after 48 hrs by SRB assay relative to control; format: functional
DU-145 [7] = test: Anticancer activity against human DU145 cells assessed as cell growth promotion at 10^-5 M after 48 hrs by SRB assay relative to control; format: functional
SK-MEL-2 [8] = test: Growth inhibition of human SK-MEL-2 cells after 48 hrs by SRB assay; format: functional; details: SK-MEL-2, 48 h
Outline: (§2)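 NCI-60 panel cells grown in RPMI 1640 with 5% FBS and 2 mM L-glutamine, then seeded at 5000–40,000 cells/well by doubling time and preincubated for 24 h. Compound in DMSO was tested either at 10^-5 M alone or at 0.01–100 μM in five doses, for 48 h at 37 °C. Cells were fixed with cold TCA (10% final), stained with SRB, and read at 515 nm. GI50 was taken from % growth relative to time-zero and control wells.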

IGROV-1 [9] = test: Growth inhibition of human IGROV1 cells after 48 hrs by SRB assay; format: functional; details: IGROV-1, 48 h; outline: as §1
786-0 = test: Growth inhibition of human 786-0 cells after 48 hrs by SRB assay; format: functional; details: 786-0, 48 h; outline: as §1
UO-31 [10] = test: Growth inhibition of human UO31 cells after 48 hrs by SRB assay; format: functional; details: UO-31, 48 h; outline: as §2
MOLT-4 [11] = test: Anticancer activity against human MOLT4 cells assessed as cell growth promotion at 10^-5 M after 48 hrs by SRB assay relative to control; format: functional
BT-549 = test: Anticancer activity against human BT549 cells assessed as cell growth promotion at 10^-5 M after 48 hrs by SRB assay relative to control; format: functional
T47D = test: Anticancer activity against human T47D cells assessed as cell growth promotion at 10^-5 M after 48 hrs by SRB assay relative to control; format: functional
EKVX = test: Anticancer activity against human EKVX cells assessed as cell growth promotion at 10^-5 M after 48 hrs by SRB assay relative to control; format: functional
NCI-H522 = test: Anticancer activity against human NCI-H522 cells assessed as cell growth promotion at 10^-5 M after 48 hrs by SRB assay relative to control; format: functional
KM12 = test: Anticancer activity against human KM12 cells assessed as cell growth promotion at 10^-5 M after 48 hrs by SRB assay relative to control; format: functional
M14 [12] = test: Cytotoxicity against human M14 cells after 48 hrs by SRB assay; format: cell-based; details: m14, 48 h
Outline: (§3)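 NCI-60 five-dose screen in RPMI 1640 with 5% FBS and 2 mM L-glutamine; 5000–40,000 cells/well, 24 h pre-incubation. DMSO stocks diluted to 0.01, 0.1, 1, 10 and 100 μM final; 48 h at 37 °C, 5% CO2. Fixed with TCA (10% final adherent, 16% suspension), stained with 0.4% SRB, A515. GI50, TGI and LC50 taken from time-zero, control and test absorbances.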

IGROV-1 [13] = test: Cytotoxicity against human IGROV1 cells after 48 hrs by SRB assay; format: cell-based; details: igrov-1, 48 h; outline: as §3
A498 [14] = test: Cytotoxicity against human A498 cells after 48 hrs by SRB assay; format: cell-based; details: a498, 48 h; outline: as §3
TK-10 [15] = test: Cytotoxicity against human TK10 cells after 48 hrs by SRB assay; format: cell-based; details: tk-10, 48 h
Outline: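 NCI-60 five-dose screen. Cells grown in RPMI 1640 with 5% FBS and 2 mM L-glutamine and pre-incubated 24 h; a time-zero plate is TCA-fixed. Drug added at 0.01, 0.1, 1, 10 and 100 µM (DMSO stock) for 48 h at 37 °C, 5% CO2. Fixed with cold TCA (10% final for adherent, 16% for suspension cells), stained with 0.4% SRB, A515. GI50, TGI and LC50 taken from dose-response curves.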

DU-145 [16] = test: Cytotoxicity against human DU145 cells after 48 hrs by SRB assay; format: cell-based; details: du-145, 48 h; outline: as §3

Structure (SMILES): O=c1c2ccccc2nc(-c2ccco2)n1/N=C/c1ccccc1Cl
- Activity (SNB-19): 62.14%
- Activity (SNB-75): 32.38%
- GI50 (MOLT-4 [1]): > 100 µM
- TGI (MOLT-4 [1]): > 100 µM
- GI50 (LOX IMVI): 4.54 µM
- TGI (LOX IMVI): > 100 µM
- Activity (M14 [2]): 87.98%
- Activity (MDA-MB-435): 90.21%
- Activity (SK-MEL-2 [3]): 67.89%
- Activity (SK-MEL-5): 48.82%
- Activity (OVCAR-4): 4.38%
- Activity (OVCAR-8): 26.87%
- Activity (SK-OV-3): 25.85%
- Activity (A498 [4]): 36.82%
- Activity (ACHN): 23.89%
- Activity (RXF 393): 82.73%
- Activity (TK-10 [5]): 73.98%
- Activity (UO-31 [6]): 62.12%
- Activity (DU-145 [7]): 56.23%
- GI50 (SK-MEL-2 [8]): 6.86 µM
- TGI (SK-MEL-2 [8]): > 100 µM
- GI50 (IGROV-1 [9]): 6.12 µM
- TGI (IGROV-1 [9]): > 100 µM
- GI50 (786-0): 3.94 µM
- TGI (786-0): 14.9 µM
- GI50 (UO-31 [10]): 6.12 µM
- TGI (UO-31 [10]): > 100 µM
- Activity (MOLT-4 [11]): 99.12%
- Activity (BT-549): 13.63%
- Activity (T47D): 62.59%
- Activity (EKVX): 64.12%
- Activity (NCI-H522): 10.38%
- Activity (KM12): 26.67%
- LC50 (M14 [12]): > 100 µM
- LC50 (IGROV-1 [13]): > 100 µM
- LC50 (A498 [14]): > 100 µM
- LC50 (TK-10 [15]): > 100 µM
- LC50 (DU-145 [16]): > 100 µM
